{"source": "ChEMBL document CHEMBL5724801", "about": "“EUbOPEN Chemogenomics Library - Multiplex” (2024)", "note": "Where “and” joins values, the source holds several entries; their conditions need not be identical. Equal values may be shown once."}
{"test_system": "U2OS", "experiment": "(§1) Multiplex assay against U2OS", "type": "toxicity, cell-based", "conditions": "human, 12 h, 1 µM, compound concentration 1 uM", "outline": "(§2)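 Phenotypes for tubulin, mitochondrial mass and membrane permeability are expressed as per cents of healthy-nucleus cells. Cells were stained live at seeding with Hoechst33342, BioTracker Green Microtubule Cytoskeleton Dye, MitoTracker Red and Annexin V Alexa Fluor 680, then imaged after compound addition on a CQ1 microscope at 37°C and 5% CO2. Machine-learning gating in CellPathfinder separated Hoechst high-intensity objects from normal cells, divided normal cells by nuclear state (healthy, pyknosed, fragmented) and divided pyknosed cells into mitotic or apoptotic.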"}
{"smiles": "N#Cc1c(Oc2cccc(OS(=O)(=O)CCCC(F)(F)F)c2)cccc1C(F)(F)F", "Population Apoptotic (%)": "77% and 81%", "Population Fragmented Nuclei (%)": "27% and 12%", "Population Healthy Nuclei (%)": "61% and 76%", "Population Hoechst High Intensity Objects (%)": "3% and 0%", "Population Membrane Permeable-Phenotype (%)": "4% and 7%", "Population Mitochondria Different-Phenotype (%)": "2% and 7%", "Population Mitotic Cells (%)": "22% and 18%", "Population Normal (%)": "96% and 99%", "Population Pyknosed Nuclei (%)": "10%", "Population Tubulin-Different-Phenotype (%)": "0% and 8%", "Total Cell Count": "220 and 109"}
{"smiles": "CC(C)C[C@H](CO)Nc1nc(S[C@@H](C)c2ccccc2)nc2nc(N)sc12", "note": "[AZD-8797]", "Population Apoptotic (%)": "83% and 100%", "Population Fragmented Nuclei (%)": "20% and 12%", "Population Healthy Nuclei (%)": "65% and 82%", "Population Hoechst High Intensity Objects (%)": "3% and 0%", "Population Membrane Permeable-Phenotype (%)": "5%", "Population Mitochondria Different-Phenotype (%)": "1% and 5%", "Population Mitotic Cells (%)": "16% and 0%", "Population Normal (%)": "96% and 100%", "Population Pyknosed Nuclei (%)": "14% and 5%", "Population Tubulin-Different-Phenotype (%)": "2% and 3%", "Total Cell Count": "177 and 95"}
{"test_system": "U2OS", "experiment": "as §1", "type": "toxicity, cell-based", "conditions": "human, 12 h, 10 µM, compound concentration 10 uM", "outline": "as §2", "units": {"Population Tubulin-Different-Phenotype (%)": "%"}}
{"smiles": "N#Cc1c(Oc2cccc(OS(=O)(=O)CCCC(F)(F)F)c2)cccc1C(F)(F)F", "Population Apoptotic (%)": "78% and 90%", "Population Fragmented Nuclei (%)": "27% and 14%", "Population Healthy Nuclei (%)": "63% and 75%", "Population Hoechst High Intensity Objects (%)": "3% and 0%", "Population Membrane Permeable-Phenotype (%)": "11% and 21%", "Population Mitochondria Different-Phenotype (%)": "8% and 4%", "Population Mitotic Cells (%)": "21% and 9%", "Population Normal (%)": "96% and 99%", "Population Pyknosed Nuclei (%)": "8% and 9%", "Population Tubulin-Different-Phenotype (%)": 7, "Total Cell Count": "222 and 112"}
{"smiles": "CC(C)C[C@H](CO)Nc1nc(S[C@@H](C)c2ccccc2)nc2nc(N)sc12", "note": "[AZD-8797]", "Population Apoptotic (%)": "63% and 78%", "Population Fragmented Nuclei (%)": "21% and 9%", "Population Healthy Nuclei (%)": "56% and 79%", "Population Hoechst High Intensity Objects (%)": "4% and 2%", "Population Membrane Permeable-Phenotype (%)": "30% and 10%", "Population Mitochondria Different-Phenotype (%)": "12% and 16%", "Population Mitotic Cells (%)": "36% and 21%", "Population Normal (%)": "95% and 97%", "Population Pyknosed Nuclei (%)": "22% and 10%", "Total Cell Count": "222 and 135"}
{"test_system": "U2OS", "experiment": "as §1", "type": "toxicity, cell-based", "conditions": "human, 24 h, 1 µM, compound concentration 1 uM", "outline": "as §2"}
{"smiles": "N#Cc1c(Oc2cccc(OS(=O)(=O)CCCC(F)(F)F)c2)cccc1C(F)(F)F", "Population Apoptotic (%)": "75% and 90%", "Population Fragmented Nuclei (%)": "25% and 12%", "Population Healthy Nuclei (%)": "61% and 79%", "Population Hoechst High Intensity Objects (%)": "2% and 1%", "Population Membrane Permeable-Phenotype (%)": "4% and 11%", "Population Mitochondria Different-Phenotype (%)": "2% and 3%", "Population Mitotic Cells (%)": "24% and 10%", "Population Normal (%)": "97% and 98%", "Population Pyknosed Nuclei (%)": "12% and 7%", "Population Tubulin-Different-Phenotype (%)": "3% and 7%", "Total Cell Count": "263 and 130"}
{"smiles": "CC(C)C[C@H](CO)Nc1nc(S[C@@H](C)c2ccccc2)nc2nc(N)sc12", "note": "[AZD-8797]", "Population Apoptotic (%)": "81% and 83%", "Population Fragmented Nuclei (%)": "20% and 17%", "Population Healthy Nuclei (%)": "68% and 77%", "Population Hoechst High Intensity Objects (%)": "1% and 0%", "Population Membrane Permeable-Phenotype (%)": "2% and 4%", "Population Mitochondria Different-Phenotype (%)": "0% and 2%", "Population Mitotic Cells (%)": "18% and 16%", "Population Normal (%)": "98% and 100%", "Population Pyknosed Nuclei (%)": "10% and 4%", "Population Tubulin-Different-Phenotype (%)": "2% and 3%", "Total Cell Count": "219 and 121"}
{"test_system": "U2OS", "experiment": "as §1", "type": "toxicity, cell-based", "conditions": "human, 24 h, 10 µM, compound concentration 10 uM", "outline": "as §2", "units": {"Population Pyknosed Nuclei (%)": "%"}}
{"smiles": "N#Cc1c(Oc2cccc(OS(=O)(=O)CCCC(F)(F)F)c2)cccc1C(F)(F)F", "Population Apoptotic (%)": "66%", "Population Fragmented Nuclei (%)": "26% and 9%", "Population Healthy Nuclei (%)": "66% and 83%", "Population Hoechst High Intensity Objects (%)": "6% and 3%", "Population Membrane Permeable-Phenotype (%)": "10% and 11%", "Population Mitochondria Different-Phenotype (%)": "8% and 0%", "Population Mitotic Cells (%)": "33%", "Population Normal (%)": "93% and 96%", "Population Pyknosed Nuclei (%)": 7, "Population Tubulin-Different-Phenotype (%)": "5% and 7%", "Total Cell Count": "252 and 130"}
{"smiles": "CC(C)C[C@H](CO)Nc1nc(S[C@@H](C)c2ccccc2)nc2nc(N)sc12", "note": "[AZD-8797]", "Population Apoptotic (%)": "76% and 100%", "Population Fragmented Nuclei (%)": "20% and 7%", "Population Healthy Nuclei (%)": "58% and 86%", "Population Hoechst High Intensity Objects (%)": "3% and 1%", "Population Membrane Permeable-Phenotype (%)": "22% and 9%", "Population Mitochondria Different-Phenotype (%)": "12%", "Population Mitotic Cells (%)": "24% and 0%", "Population Normal (%)": "96% and 98%", "Population Tubulin-Different-Phenotype (%)": "13% and 6%", "Total Cell Count": "245 and 156"}
{"test_system": "U2OS", "experiment": "as §1", "type": "toxicity, cell-based", "conditions": "human, 48 h, 1 µM, compound concentration 1 uM", "outline": "as §2"}
{"smiles": "N#Cc1c(Oc2cccc(OS(=O)(=O)CCCC(F)(F)F)c2)cccc1C(F)(F)F", "Population Apoptotic (%)": "87% and 100%", "Population Fragmented Nuclei (%)": "17% and 16%", "Population Healthy Nuclei (%)": "70% and 73%", "Population Hoechst High Intensity Objects (%)": "3% and 2%", "Population Membrane Permeable-Phenotype (%)": "4% and 9%", "Population Mitochondria Different-Phenotype (%)": "0% and 4%", "Population Mitotic Cells (%)": "12% and 0%", "Population Normal (%)": "96% and 97%", "Population Pyknosed Nuclei (%)": "11% and 9%", "Population Tubulin-Different-Phenotype (%)": "3% and 7%", "Total Cell Count": "361 and 195"}
{"smiles": "CC(C)C[C@H](CO)Nc1nc(S[C@@H](C)c2ccccc2)nc2nc(N)sc12", "note": "[AZD-8797]", "Population Apoptotic (%)": "94% and 100%", "Population Fragmented Nuclei (%)": "18% and 15%", "Population Healthy Nuclei (%)": "69% and 77%", "Population Hoechst High Intensity Objects (%)": "2%", "Population Membrane Permeable-Phenotype (%)": "6% and 2%", "Population Mitochondria Different-Phenotype (%)": "0% and 2%", "Population Mitotic Cells (%)": "5% and 0%", "Population Normal (%)": "97%", "Population Pyknosed Nuclei (%)": "11% and 6%", "Population Tubulin-Different-Phenotype (%)": "2%", "Total Cell Count": "352 and 181"}
{"test_system": "U2OS", "experiment": "as §1", "type": "toxicity, cell-based", "conditions": "human, 48 h, 10 µM, compound concentration 10 uM", "outline": "as §2"}
{"smiles": "N#Cc1c(Oc2cccc(OS(=O)(=O)CCCC(F)(F)F)c2)cccc1C(F)(F)F", "Population Apoptotic (%)": "91% and 100%", "Population Fragmented Nuclei (%)": "23% and 11%", "Population Healthy Nuclei (%)": "64% and 77%", "Population Hoechst High Intensity Objects (%)": "4% and 3%", "Population Membrane Permeable-Phenotype (%)": "10% and 13%", "Population Mitochondria Different-Phenotype (%)": "6% and 4%", "Population Mitotic Cells (%)": "8% and 0%", "Population Normal (%)": "95% and 96%", "Population Pyknosed Nuclei (%)": "11% and 10%", "Population Tubulin-Different-Phenotype (%)": "6% and 7%", "Total Cell Count": "328 and 184"}
{"smiles": "CC(C)C[C@H](CO)Nc1nc(S[C@@H](C)c2ccccc2)nc2nc(N)sc12", "note": "[AZD-8797]", "Population Apoptotic (%)": "90% and 96%", "Population Fragmented Nuclei (%)": "26% and 12%", "Population Healthy Nuclei (%)": "54% and 74%", "Population Hoechst High Intensity Objects (%)": "4% and 3%", "Population Membrane Permeable-Phenotype (%)": "20% and 11%", "Population Mitochondria Different-Phenotype (%)": "10% and 5%", "Population Mitotic Cells (%)": "9% and 3%", "Population Normal (%)": "95% and 96%", "Population Pyknosed Nuclei (%)": "19% and 12%", "Population Tubulin-Different-Phenotype (%)": "14% and 4%", "Total Cell Count": "296 and 218"}
